Test results from ChEMBL document CHEMBL5120910, “Small-Molecule Gankyrin Inhibition as a Therapeutic Strategy for Breast and Lung Cancer” (J Med Chem, 2022).

Legend:
A549 = assay: Antiproliferative activity against human A549 cells assessed as cell growth inhibition measured after 72 hrs by MTT assay; format: functional, cell-based; settings: A549, 72 h
Summary of the method: (§1)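 Cells seeded at 2.5 × 10^4 cells/well, allowed 24 h before dosing, then exposed to increasing concentrations (0.5% DMSO final) for 72 h at 37 °C, 5% CO2. MTT added at 1 mg/mL final in complete media for 2 h, formazan dissolved in DMSO, absorbance read at 570 nm. 6–8 repeats per treatment; IC50 from concentration–response fit.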

MDA-MB-231 = assay: Antiproliferative activity against human MDA-MB-231 cells assessed as cell growth inhibition measured after 72 hrs by MTT assay; format: functional, cell-based; settings: MDA-MB-231, 72 h; summary of the method: as §1

| SMILES | IC50 (A549) [µM] | IC50 (MDA-MB-231) [µM] |
| --- | --- | --- |
| COC(=O)c1ccc(-n2cc(CCCNc3ccc(C)cc3)nn2)cc1 | > 100 | 33 |
| COC(=O)c1ccc(-c2cn(CCCOS(=O)(=O)c3ccc(C)cc3)nn2)cc1 | > 100 | 39.1 |
| COC(=O)c1ccc(-n2cc(CCCOC(=O)c3ccc(C)cc3)nn2)cc1 | > 100 | > 100 |
| COC(=O)c1ccc(-n2cc(CCCNC(=O)c3ccc(C)cc3)nn2)cc1 | > 100 | > 100 |
| COC(=O)c1ccc(-n2cc(CCCOc3ccc(C)cc3)nn2)cc1 | > 100 | 14.2 |
| COC(=O)c1ccc(-c2cn(CCCC(=O)Nc3ccc(C)cc3)nn2)cc1 | > 100 | 2.7 |
| COC(=O)c1ccc(-c2nnc(CCCOS(=O)(=O)c3ccc(C)cc3)[nH]2)cc1 | > 100 | > 100 |
| COC(=O)c1ccc(-c2cn(CCCC(=S)Nc3ccc(C)cc3)nn2)cc1 | 50 | > 100 |
| COC(=O)c1ccc(-n2cc(CCCc3nnc(-c4ccc(C)cc4)o3)nn2)cc1 | 65.1 | 21.5 |
| COC(=O)c1ccc(-n2cc(CCCC(=O)Oc3ccc(C)cc3)nn2)cc1 | > 100 | 55.1 |
| COC(=O)c1ccc(-n2cc(CCCC(=S)Nc3ccc(C)cc3)nn2)cc1 | 7.9 | 8.1 |
| COC(=O)c1ccc(-c2cn(CCCC(=S)Nc3ccc(-c4ccccc4)cc3)nn2)cc1 | 42.3 | > 100 |
| COC(=O)c1ccc(-c2nnn(CCCOS(=O)(=O)c3ccc(C)cc3)n2)cc1 | > 100 | > 100 |
